From ChEMBL document CHEMBL4364323, “Synthesis and biological evaluation of moxifloxacin-acetyl-1,2,3-1H-triazole-methylene-isatin hybrids as potential anti-tubercular agents against both drug-susceptible and drug-resistant Mycobacterium tuberculosis strains” (Eur J Med Chem, 2019)
Converted amounts (≈) assume the structure as drawn.

Tests used:
Format in all cases: functional
Settings in all cases: 168 h
[1] = test system: Mycobacterium tuberculosis; assay: Antimycobacterial activity against rifampicin-resistant Mycobacterium tuberculosis incubated for 7 days by rapid direct susceptibility test
Method in brief: (§1)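 Two-fold compound dilutions were mixed with MTB suspension containing 4×10 -3 mg cells per well and incubated at 37 °C in a wet box. MIC was read from the quantity and state of cells in each well under a continuous visual high-magnification system and was re-determined 7 days later.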

[2] = test system: Mycobacterium tuberculosis; assay: Antimycobacterial activity against multidrug (isoniazid and rifampicin) resistant Mycobacterium tuberculosis 1 incubated for 7 days by rapid direct susceptibility test; method in brief: as §1
[3] = test system: Mycobacterium tuberculosis; assay: Antimycobacterial activity against multidrug (isoniazid and rifampicin) resistant Mycobacterium tuberculosis 2 incubated for 7 days by rapid direct susceptibility test; method in brief: as §1

Row | SMILES | MIC [1] | MIC [2] | MIC [3]
1 | CO/N=C1/C(=O)N(Cc2cn(CC(=O)N3CCC[C@@H]4CN(c5c(F)cc6c(=O)c(C(=O)O)cn(C7CC7)c6c5OC)C[C@@H]43)nn2)c2ccccc21 | 1 µg/mL (≈ 1.43 µM) | 0.5 µg/mL (≈ 0.716 µM) | 1 µg/mL (≈ 1.43 µM)
2 | COc1c(N2C[C@H]3CCCN(C(=O)Cn4cc(CN5C(=O)/C(=N/NC(N)=S)c6ccccc65)nn4)[C@H]3C2)c(F)cc2c(=O)c(C(=O)O)cn(C3CC3)c12 | 0.25 µg/mL (≈ 0.337 µM) | 0.25 µg/mL (≈ 0.337 µM) | 0.5 µg/mL (≈ 0.673 µM)
3 | COc1c(N2C[C@H]3CCCN(C(=O)Cn4cc(CN5C(=O)/C(=N/NC(N)=S)c6cc(F)ccc65)nn4)[C@H]3C2)c(F)cc2c(=O)c(C(=O)O)cn(C3CC3)c12 | 1 µg/mL (≈ 1.31 µM) | 1 µg/mL (≈ 1.31 µM) | 2 µg/mL (≈ 2.63 µM)
4 | COc1c(N2C[C@H]3CCCN(C(=O)Cn4cc(CN5C(=O)C(=O)c6ccccc65)nn4)[C@H]3C2)c(F)cc2c(=O)c(C(=O)O)cn(C3CC3)c12 | 0.5 µg/mL (≈ 0.747 µM) | 0.5 µg/mL (≈ 0.747 µM) | 0.25 µg/mL (≈ 0.373 µM)
5 | COc1c(N2CCNC(C)C2)c(F)cc2c(=O)c(C(=O)O)cn(C3CC3)c12 (centres undefined) [GATIFLOXACIN] | 1 µg/mL (≈ 2.66 µM) | 0.25 µg/mL (≈ 0.666 µM) | 0.5 µg/mL (≈ 1.33 µM)
6 | NNC(=O)c1ccncc1 [ISONIAZID] | 0.5 µg/mL (≈ 3.65 µM) | 64 µg/mL (≈ 467 µM) | > 128 µg/mL
7 | COc1c(N2C[C@@H]3CCCN[C@@H]3C2)c(F)cc2c(=O)c(C(=O)O)cn(C3CC3)c12 [MOXIFLOXACIN] | 0.5 µg/mL (≈ 1.25 µM) | 0.25 µg/mL (≈ 0.623 µM) | 0.25 µg/mL (≈ 0.623 µM)
8 | CO[C@H]1/C=C/O[C@@]2(C)Oc3c(C)c(O)c4c(O)c(c(/C=N/N5CCN(C)CC5)c(O)c4c3C2=O)NC(=O)/C(C)=C\C=C\[C@H](C)[C@H](O)[C@@H](C)[C@@H](O)[C@@H](C)[C@H](OC(C)=O)[C@@H]1C [RIFAMPIN] | > 128 µg/mL | > 128 µg/mL | > 128 µg/mL
